Screening data deposited in PubChem by Broad Institute.
miR122 inh: miR-122 inhibition in Huh7 cells | Huh7 miR-122 Renilla luciferase sensor, 48 h; neutral wells = 0, positive control = 100 | activation (reporter increase), % at 12.5 µM | 340,000 compounds, 0.3% hits;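 active = mean replicate activation score at least 90 and every replicate individually at or above 90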;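 note: higher luciferase means less miR-122 activity so hits act as miR-122 inhibitors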
F508del corr: CFTR F508del correction in bronchial cells; CFBE cells, YFP halide quenching; stimulated with forskolin plus potentiator P3; % fluorescence drop versus neutral controls; activity (quench increase), % at 7.58 µM; 350,000 compounds, 0.36% hits;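 active = mean added fluorescence quench of at least 8% versus neutral control, with both replicates also reaching 8%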;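 note: cells transiently co-express mutant CFTR-F508del with the halide-sensitive YFP; corrector assay measuring rescue of mutant channel to the surface after 24 h compound exposure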
ARNT TACC3 PPI: disrupts binding between human ARNT and TACC3. Q9Y6A5. AlphaScreen His-ARNT PAS-B/GST-TACC3 binding, luminescence; TACC3 fragment carries E629A point mutation. inhibition, % at 9.99 µM. 390,000 compounds, 0.66% hits. AID 623870;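 active = mean inhibition of replicates at least 50% and at least half of replicates each reaching 50%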;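 note: 0% = complete ARNT plus TACC3 wells and 100% = ARNT alone without TACC3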
CAL PDZ FP-1: inhibitors of human CAL PDZ peptide binding | inhibition, % at 24.9 µM | AID 602252 | purified CAL PDZ, TMR-peptide fluorescence polarization, 1 h | 300,000 compounds, 0.92% hits | Q9HD26;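 active = mean inhibition of at least 30% with at least half of replicates also reaching 30%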;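 note: 0% = DMSO neutral control and 100% = excess unlabeled competitor peptide PRC23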
CAL PDZ FP-2: inhibitors of human CAL PDZ peptide binding | Q9HD26 | purified CAL PDZ, TMR-peptide fluorescence polarization, 1 h | inhibition, % at 20 µM | 330,000 compounds, 0.02% hits | AID 504414;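 active = highest replicate inhibition of at least 40%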;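 note: plate controls were DMSO neutral control wells for no effect and unlabeled competitor peptide control wells for full effect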
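System: purified tagged CAL PDZ domain construct (CerCALP). Schedule: 1 h incubation at room temperature before polarization reading. Medium: 25 mM sodium phosphate pH 7.4, 150 mM NaCl, TCEP, IgG, Thesit. Read-out: percent inhibition from loss of millipolarization. Measured by: FP readout, S and P plane fluorescence. Probe or stimulus: fluorescent TMR peptide probe.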
PGC1a acetyl inh: lowers PGC1a acetylation signal in U2OS cells. AlphaScreen anti-acetyl-lysine; with virally co-expressed GCN5 acetyltransferase. inhibition, % at 15.6 µM. 350,000 compounds, 0.17% hits. AID 651687;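 active = every replicate shows inhibition of at least 40%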;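 note: 0% = neutral control wells and 100% = positive control wells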
Active calls of the source: *; · = not tested or not shown; [ ] = dose if it differs, or a comment. Compounds with a hit are over-represented: about 1.7% of the library has one in this group of screens.

SMILES	miR122 inh	F508del corr	ARNT TACC3 PPI	CAL PDZ FP-1	CAL PDZ FP-2	PGC1a acetyl inh
C(=N\c1nccs1)/c1c[nH]c2ccccc12	5.1	·	39.8*	1.4	-2.7	3.0
C[C@H]1CN([C@@H](C)CO)C(=O)c2cc(/C=C/c3ccccc3)cnc2O[C@@H]1CN(C)C(=O)c1ccc2c(c1)OCO2	-8.1[16.7 µM]	0.1	16.7	·	·	-11.4
CC(=O)OCCn1c2nc(=O)[nH]c(=O)c-2nc2cc(C)c(C)cc21	·	17.7*	5.3	2.2	0.2	·
COc1ccccc1NC(=S)NN=C(C)c1ccccn1	8.9	8.5*	64.8*	-0.7	0.2	-8.1
Cc1cccc(-c2nsc(SCC(=O)N3CCCC3)n2)c1	-7.6	·	-2.4	-5.2	-1.1	95.5*
COc1ccc(N/N=C(\C#N)C(=N)N2CCCCC2)cc1	·	-0.6	0.8	49.3*	-0.7	4.7
Cc1cc(C)c(C(=O)NC2CCCc3c2cnn3-c2cccc(C)c2C)o1 (stereo unspecified)	-2.0	8.4*	-2.3	-1.2	0.2	6.0
COc1cc(NC(=O)c2ccco2)c(OC)cc1NC(=O)c1cc(OC)c(OC)c(OC)c1	-22.2	·	-0.1	97.0*	-0.3	-12.9
Cc1c(/C(O)=C2\C(=O)C(=O)N(CCCN(C)C)C2c2ccccc2)cnn1-c1ccccc1 (stereo unspecified)	-4.4	0.8	-7.0	2.4	-0.4	81.6*
C[C@H](CO)N1C[C@H](C)[C@H](CN(C)S(=O)(=O)c2ccc(Cl)cc2)Oc2ccc(NS(C)(=O)=O)cc2C1=O	-4.0[16.7 µM]	-2.3	·	·	·	-0.9
CCOc1cc(OCC)c(C(C)=O)cc1OCC	-1.4	8.4*	·	-0.4	-1.4	-11.6
COc1ccccc1C#Cc1cnc2c(c1)C(=O)N([C@@H](C)CO)C[C@H](C)[C@@H](CN(C)C(C)=O)O2	-5.1[16.7 µM]	1.0	0.5	·	·	7.3
Cc1ccc(S(=O)(=O)N(C)C)cc1NC(=S)N1CCc2ccccc21	0.9	0.0	2.6	49.2*	-1.8	2.9
C[C@H](CO)N1C[C@H](C)[C@@H](CN(C)C(=O)c2ccccc2)Oc2cc(C3=CCCCC3)ccc2S1(=O)=O	38.1[16.7 µM]	-4.3	12.1	·	·	1.0
[N-]=[N+]=Nc1ccccc1C[C@@]1(C(=O)N2CCOCC2)N=C(c2ccc(OCCCO)cc2)O[C@@H]1c1ccccc1	·	3.1	3.9	·	·	-18.7
CC(C)C#Cc1ccc([C@@H]2[C@@H](CO)N3C(=O)CN(S(=O)(=O)c4ccccc4)C[C@@H]23)cc1	·	12.3*	·	·	·	-7.2
CCOc1cc2c(C#N)c(N(CC)CC)nc(N)c2c(N)n1	-2.2	-1.5	4.6	-4.2	-2.7	11.2
CC(=O)Nc1ccc(NC2=C/C(=N/S(=O)(=O)c3cccs3)c3ccccc3C2=O)cc1	6.9	·	23.5	-1.7	0.7	70.4*
COc1ccccc1CNC(=O)CC1Sc2ccccc2NC1=O (stereo unspecified)	1.0	1.1	5.9	62.2*	-0.3	·
COCc1cn(CC[C@@H]2CC[C@H](NC(=O)c3ccncc3)[C@H](CO)O2)nn1	·	5.4	-20.0	·	·	2.8
Oc1ccc(CN2CCN(c3ccccc3)CC2)c2cccnc12	3.3	·	14.4	-1.7	0.5	12.3
COc1ccc(S(=O)(=O)N(C)C[C@H]2Oc3ccc(NC(=O)Nc4ccc(F)cc4)cc3C(=O)N([C@H](C)CO)C[C@H]2C)cc1	101.2*[16.7 µM]	2.2	-7.9	·	·	5.0
Cc1nnsc1C(=O)NC1CCCc2c1cnn2-c1ccccc1F (stereo unspecified)	-2.3	-0.4	0.2	-5.5	0.4	8.2
O=C(c1cccc(S(=O)(=O)N2CCOCC2)c1)N1CCCC(C(F)(F)F)C1 (stereo unspecified)	-7.2	10.1*	1.7	-0.6	-2.3	8.7
Fc1ccc(Cn2nnc3ccccc32)cc1	-8.3	·	-4.6	123.1*	·	-3.1
SMILES	miR122 inh	F508del corr	ARNT TACC3 PPI	CAL PDZ FP-1	CAL PDZ FP-2	PGC1a acetyl inh
C[C@H]1CN([C@@H](C)CO)C(=O)c2cc(C#CC(C)(C)O)cnc2O[C@@H]1CN(C)C(=O)C1CCC1	-9.9[16.7 µM]	0.0	-6.2	·	·	100.7*
C[C@H]1CCCCO[C@H](CN(C)C(=O)Cc2ccccc2)[C@@H](C)CN([C@@H](C)CO)C(=O)c2cc(N(C)C)ccc2O1	0.3[16.7 µM]	10.8*	·	·	·	-6.6
O=C(CC1CC1)Nc1ccc2c(c1)[C@@H]1C[C@@H](CC(=O)N3CCCCC3)O[C@@H](CO)[C@@H]1O2	1.4[16.7 µM]	3.7	2.7	·	·	-5.2
O=C(NC(=S)NNC(=O)c1cnccn1)c1ccc(Cl)cc1	·	-0.7	54.4*	-7.1	-0.9	-3.5
O=C(CC1CC1)N1[C@H](CO)[C@@H](c2ccccc2)C12CN(S(=O)(=O)c1ccccc1)C2	·	-1.0	·	·	·	0.1
COc1cc(NC(=S)N2CCN(S(=O)(=O)c3ccc(F)cc3)CC2)cc(OC)c1	·	-2.7	-2.5	48.3*	-1.7	·
C[C@@H]1CN([C@@H](C)CO)C(=O)CCCn2cc(nn2)CO[C@@H]1CN(C)C(=O)c1cc(-c2ccccc2)on1	-2.7[16.7 µM]	2.0	·	·	·	-1.4
Cc1cc(C(=O)OCC(=O)NCCN2C(=O)CSC2=O)ccc1[N+](=O)[O-]	·	-3.4	-5.9	89.8*	0.2	·
COc1ccc(C(CNC(=O)C2COc3ccccc3O2)N2CCCC2)cc1 (stereo unspecified)	-2.2	-1.1	-6.1	67.6*	0.5	-1.3
CNC[C@@H]1OCCCC[C@@H](C)Oc2ccc(NS(=O)(=O)c3ccc(OC)cc3)cc2C(=O)N([C@H](C)CO)C[C@H]1C	-3.2[16.7 µM]	-1.6	0.7	·	·	-10.8
COC(=O)C1C(O)=C(C=NCc2ccccc2)C(=O)CC1(C)C (stereo unspecified)	-2.9	·	-3.1	1.4	-0.2	13.1
Cc1ccc2cc(-c3noc(C(C)(C)C)n3)c(=O)[nH]c2c1	206.0*	·	-4.4	0.3	-1.3	·
O=C1CCCC2=C1C(c1ccc(Br)cc1)c1c([nH]c(=S)[nH]c1=O)N2 (stereo unspecified)	19.1	·	-3.0	-4.6	0.3	-11.7
CC(C)NC(=O)Nc1ccc2c(c1)C(=O)N([C@@H](C)CO)C[C@H](C)[C@@H](CN(C)S(=O)(=O)c1ccccc1)OCCCC[C@H](C)O2	15.5[16.7 µM]	1.8	-0.2	·	·	10.1
COc1ccc(NC(=O)Nc2ccc3c(c2)C(=O)N([C@@H](C)CO)C[C@H](C)[C@@H](CN(C)C(=O)Nc2ccc4c(c2)OCO4)OCCCC[C@H](C)O3)cc1	-3.7[16.7 µM]	1.3	7.9	·	·	-9.6
O=S(=O)(NCCOCC(F)(F)C(F)F)c1ccc2oc3ccccc3c2c1	107.3*	·	4.8	-1.7	·	11.8
COc1cccc(CNC(=O)CSc2nc3ccc(C)cc3[nH]2)c1	-0.1	8.4*	-2.9	-1.3	-1.8	-1.5
CCc1ccc(Oc2ncnc(N)c2[N+](=O)[O-])cc1	·	-2.8	-7.4	66.7*	-1.6	-3.3
O=C(Nc1ccccc1)c1ccc2nc(-c3ccco3)c(-c3ccco3)nc2c1	-2.4	·	47.1*	·	-1.9	1.9
CCC(=O)N1CC2(C1)[C@@H](c1ccccc1)[C@@H](CO)N2Cc1ccccc1OC	·	-0.5	·	·	·	8.0
CC1(OC(=O)c2cccs2)C(=O)C=C2C=C3CCCN3C=C2C1=O (stereo unspecified)	-2.3	·	8.4*	2.0	0.0	5.4
